This is an account of results in ChEMBL document CHEMBL2413013, “Triplex-forming ability of oligonucleotides containing 1-aryl-1,2,3-triazole nucleobases linked via a two atom-length spacer” (Bioorg Med Chem, 2013).

Test [1] can be described thus: Binding affinity to hairpin double stranded DNA AT base pair in sodium cacodylate buffer at pH 6.8 assessed as triplex-forming ability measuring melting temperature after by UV melting experiment. The gist of the method:
(§1)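 TFO and hairpin dsDNA target, each strand at 1.89 μM final, in 10 mM sodium cacodylate (pH 6.8) with 100 mM KCl and 50 mM MgCl₂. Annealed in boiling water, then cooled slowly to 5 °C. Melting was followed at 260 nm from 5 to 90 °C at 0.5 °C/min. Tm was taken by the two-point average method, mean of three independent runs.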

Test [2] in a line: Binding affinity to hairpin double stranded DNA GC base pair in sodium cacodylate buffer at pH 6.8 assessed as triplex-forming ability measuring melting temperature after by UV melting experiment. The method, boiled down: as §1
A short description of test [3]: Binding affinity to hairpin double stranded DNA CG base pair in sodium cacodylate buffer at pH 6.8 assessed as triplex-forming ability measuring melting temperature after by UV melting experiment. The gist of the method: as §1
Test [4] is described as follows: Binding affinity to hairpin double stranded DNA TA base pair in sodium cacodylate buffer at pH 6.8 assessed as triplex-forming ability measuring melting temperature after by UV melting experiment. The gist of the method:
as §1

For `Cc1cn([C@H]2C[C@H](O[PH](OCCC#N)(OC[C@H]3O[C@@H](n4cc(C)c(=O)[nH]c4=O)C[C@@H]3O[PH](OCCC#N)(OC[C@H]3O[C@@H](n4cc(C)c(=O)[nH]c4=O)C[C@@H]3O[PH](OCCC#N)(OC[C@H]3O[C@@H](n4cc(C)c(=O)[nH]c4=O)C[C@@H]3O[PH](OCCC#N)(OC[C@H]3O[C@@H](n4cc(C)c(=O)[nH]c4=O)C[C@@H]3O[PH](OCCC#N)(OC(C)[C@H]3O[C@@H](n4ccc(N)nc4=O)C[C@@H]3O[PH](OCCC#N)(OC[C@H]3O[C@@H](n4cc(C)c(=O)[nH]c4=O)C[C@@H]3O[PH](OCCC#N)(OC[C@H]3O[C@@H](OCc4cn(-c5cccc(NC(N)=O)c5)nn4)C[C@@H]3OP(=O)(O)OC[C@H]3O[C@@H](n4cc(C)c(=O)[nH]c4=O)C[C@@H]3O[PH](OCCC#N)(OC(C)[C@H]3O[C@@H](n4ccc(N)nc4=O)C[C@@H]3O[PH](OCCC#N)(OC[C@H]3O[C@@H](n4cc(C)c(=O)[nH]c4=O)C[C@@H]3O[PH](OCCC#N)(OC(C)[C@H]3O[C@@H](n4ccc(N)nc4=O)C[C@@H]3O[PH](OCCC#N)(OC[C@H]3O[C@@H](n4cc(C)c(=O)[nH]c4=O)C[C@@H]3O[PH](OCCC#N)(OC(C)[C@H]3O[C@@H](n4ccc(N)nc4=O)C[C@@H]3O[PH](OCCC#N)(OC[C@H]3O[C@@H](n4cc(C)c(=O)[nH]c4=O)C[C@@H]3O)N(C(C)C)C(C)C)N(C(C)C)C(C)C)N(C(C)C)C(C)C)N(C(C)C)C(C)C)N(C(C)C)C(C)C)N(C(C)C)C(C)C)N(C(C)C)C(C)C)N(C(C)C)C(C)C)N(C(C)C)C(C)C)N(C(C)C)C(C)C)N(C(C)C)C(C)C)N(C(C)C)C(C)C)N(C(C)C)C(C)C)[C@@H](CO)O2)c(=O)[nH]c1=O` (some centres undefined), the Tm worked out at 21 °C in test [1], 23 °C in test [2], 25 °C in test [3] and 23 °C in test [4].
